How the values were obtained:
[1] = system: Phosphatidylinositol 4,5-bisphosphate 3-kinase catalytic subunit alpha isoform (Homo sapiens), P42336 [E545K]; assay: Binding affinity to human partial length PIK3CA E545K mutant (R108 to N1068 residues) expressed in HEK293 cells at 1 uM by Kinomescan method relative to control; assay type: cell-based
[2] = target: Serine/threonine-protein kinase 25 (Homo sapiens) (UniProt O00506); assay: Binding affinity to wild-type human partial length YSK1 (V14 to H295 residues) expressed in Escherichia coli BL21 at 1 uM by Kinomescan method relative to control
[3] = target: Phosphatidylinositol 4,5-bisphosphate 3-kinase catalytic subunit alpha isoform (Homo sapiens) (UniProt P42336); assay: Binding affinity to wild-type human partial length PIK3CA (R108 to N1068 residues) expressed in HEK293 cells at 1 uM by Kinomescan method relative to control; assay type: cell-based
[4] = target: SNF-related serine/threonine-protein kinase (Homo sapiens) (UniProt Q9NRH2); assay: Binding affinity to wild-type human partial length SNRK (M1 to E339 residues) expressed in HEK293 cells at 1 uM by Kinomescan method relative to control; assay type: cell-based
Chain of SNF-related serine/threonine-protein kinase (Homo sapiens) (Q9NRH2 whole entry, the tested form may be a part): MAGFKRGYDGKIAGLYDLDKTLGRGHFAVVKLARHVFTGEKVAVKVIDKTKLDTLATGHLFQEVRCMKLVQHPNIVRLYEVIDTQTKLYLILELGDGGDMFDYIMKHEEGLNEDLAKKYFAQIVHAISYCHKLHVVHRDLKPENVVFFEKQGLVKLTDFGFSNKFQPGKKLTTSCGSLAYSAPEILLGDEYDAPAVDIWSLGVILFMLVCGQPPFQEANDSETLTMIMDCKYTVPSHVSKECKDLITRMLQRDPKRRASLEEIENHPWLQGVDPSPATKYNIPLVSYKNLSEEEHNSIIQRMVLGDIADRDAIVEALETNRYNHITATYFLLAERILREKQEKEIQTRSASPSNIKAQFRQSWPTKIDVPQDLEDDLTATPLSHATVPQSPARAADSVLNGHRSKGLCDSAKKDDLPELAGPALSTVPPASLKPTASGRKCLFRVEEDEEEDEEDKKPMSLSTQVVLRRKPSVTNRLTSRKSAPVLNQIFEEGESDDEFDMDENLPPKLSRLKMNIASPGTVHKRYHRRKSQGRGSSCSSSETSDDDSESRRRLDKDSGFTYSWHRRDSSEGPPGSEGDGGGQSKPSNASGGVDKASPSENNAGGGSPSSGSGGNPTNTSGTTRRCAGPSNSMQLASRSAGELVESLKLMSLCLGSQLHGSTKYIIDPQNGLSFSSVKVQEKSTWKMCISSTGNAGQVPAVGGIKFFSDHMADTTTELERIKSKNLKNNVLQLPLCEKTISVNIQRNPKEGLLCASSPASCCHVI

[5] = target: Serine/threonine-protein kinase PAK 1 (Homo sapiens) (UniProt Q13153); assay: Binding affinity to wild-type human partial length PAK1 (S149 to H545 residues) expressed in Escherichia coli BL21 at 1 uM by Kinomescan method relative to control
Chain of Serine/threonine-protein kinase PAK 1 (Homo sapiens) (Q13153 whole entry, the tested form may be a part): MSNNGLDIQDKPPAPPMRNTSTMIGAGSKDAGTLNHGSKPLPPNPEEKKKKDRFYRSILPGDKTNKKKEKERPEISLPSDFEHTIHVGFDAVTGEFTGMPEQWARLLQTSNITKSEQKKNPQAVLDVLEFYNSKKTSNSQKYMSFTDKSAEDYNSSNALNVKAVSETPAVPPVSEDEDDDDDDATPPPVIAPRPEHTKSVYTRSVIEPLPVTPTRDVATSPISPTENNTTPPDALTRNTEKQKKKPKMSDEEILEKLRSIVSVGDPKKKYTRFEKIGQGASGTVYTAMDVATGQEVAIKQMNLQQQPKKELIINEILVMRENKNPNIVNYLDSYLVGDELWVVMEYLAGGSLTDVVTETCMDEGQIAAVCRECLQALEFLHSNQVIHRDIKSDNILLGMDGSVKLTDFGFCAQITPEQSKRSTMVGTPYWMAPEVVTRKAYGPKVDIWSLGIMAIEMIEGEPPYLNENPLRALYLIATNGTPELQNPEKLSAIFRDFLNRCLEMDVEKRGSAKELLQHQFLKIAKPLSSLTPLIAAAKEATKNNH

[6] = target: Atypical kinase COQ8A, mitochondrial (Homo sapiens) (UniProt Q8NI60); assay: Binding affinity to wild-type human […] ADCK3 (M280 to Q647 residues) expressed in Escherichia coli BL21 at 1 uM by Kinomescan method relative to control
[7] = target: Cyclin-G-associated kinase (Homo sapiens) (UniProt O14976); assay: Binding affinity to wild-type human partial length GAK (G13 to Y338 residues) expressed in Escherichia coli BL21 at 1 uM by Kinomescan method relative to control
Chain of Cyclin-G-associated kinase (Homo sapiens) (O14976 whole entry, the tested form may be a part): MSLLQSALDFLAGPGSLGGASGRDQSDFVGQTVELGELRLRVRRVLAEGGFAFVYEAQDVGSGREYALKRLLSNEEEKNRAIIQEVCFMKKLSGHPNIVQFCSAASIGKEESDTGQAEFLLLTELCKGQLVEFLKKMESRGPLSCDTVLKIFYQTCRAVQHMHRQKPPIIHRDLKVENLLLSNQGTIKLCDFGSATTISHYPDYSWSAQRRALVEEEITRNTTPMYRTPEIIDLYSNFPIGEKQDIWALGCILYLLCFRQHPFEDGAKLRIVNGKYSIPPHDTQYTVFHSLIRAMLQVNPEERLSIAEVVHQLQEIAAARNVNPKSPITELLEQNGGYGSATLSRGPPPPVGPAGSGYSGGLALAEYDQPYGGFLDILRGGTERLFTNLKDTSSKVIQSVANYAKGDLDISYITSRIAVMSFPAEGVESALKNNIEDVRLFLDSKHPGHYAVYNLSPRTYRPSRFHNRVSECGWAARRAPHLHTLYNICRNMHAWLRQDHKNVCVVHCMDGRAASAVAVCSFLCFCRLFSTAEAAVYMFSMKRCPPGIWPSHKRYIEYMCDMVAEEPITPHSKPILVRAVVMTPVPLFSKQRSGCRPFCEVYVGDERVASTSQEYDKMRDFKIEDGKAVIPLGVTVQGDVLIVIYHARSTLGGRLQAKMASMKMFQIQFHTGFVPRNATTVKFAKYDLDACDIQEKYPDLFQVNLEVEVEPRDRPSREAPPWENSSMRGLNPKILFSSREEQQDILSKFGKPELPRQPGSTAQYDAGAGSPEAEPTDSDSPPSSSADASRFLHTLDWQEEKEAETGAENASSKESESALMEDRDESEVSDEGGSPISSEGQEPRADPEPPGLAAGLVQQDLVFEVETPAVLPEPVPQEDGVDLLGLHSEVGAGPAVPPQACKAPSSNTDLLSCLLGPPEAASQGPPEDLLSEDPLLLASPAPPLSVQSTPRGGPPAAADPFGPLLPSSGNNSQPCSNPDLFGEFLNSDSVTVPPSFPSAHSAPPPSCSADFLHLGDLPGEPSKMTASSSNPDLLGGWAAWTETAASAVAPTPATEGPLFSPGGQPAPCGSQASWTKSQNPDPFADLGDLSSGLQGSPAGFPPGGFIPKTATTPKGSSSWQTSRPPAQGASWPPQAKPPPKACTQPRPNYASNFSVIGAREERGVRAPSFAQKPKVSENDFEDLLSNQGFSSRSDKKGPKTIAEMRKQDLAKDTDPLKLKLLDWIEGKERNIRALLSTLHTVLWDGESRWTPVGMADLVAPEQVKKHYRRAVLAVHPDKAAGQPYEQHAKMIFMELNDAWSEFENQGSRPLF

[8] = target: Dual specificity protein kinase CLK3 (Homo sapiens) (UniProt P49761); assay: Binding affinity to wild-type human full length CLK3 (M1 to R490 residues) expressed in Escherichia coli BL21 at 1 uM by Kinomescan method relative to control
How it was run: (§1)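 Run as one kinome-wide competition binding panel with each compound at a single fixed concentration. Results were plotted as a kinome-wide selectivity map.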

[9] = target: Serine/threonine-protein kinase ULK1 (Homo sapiens) (UniProt O75385); assay: Binding affinity to wild-type human partial length ULK1 (M1 to T309 residues) expressed in HEK293 cells at 1 uM by Kinomescan method relative to control; assay type: cell-based
Chain of Serine/threonine-protein kinase ULK1 (Homo sapiens) (O75385 whole entry, the tested form may be a part): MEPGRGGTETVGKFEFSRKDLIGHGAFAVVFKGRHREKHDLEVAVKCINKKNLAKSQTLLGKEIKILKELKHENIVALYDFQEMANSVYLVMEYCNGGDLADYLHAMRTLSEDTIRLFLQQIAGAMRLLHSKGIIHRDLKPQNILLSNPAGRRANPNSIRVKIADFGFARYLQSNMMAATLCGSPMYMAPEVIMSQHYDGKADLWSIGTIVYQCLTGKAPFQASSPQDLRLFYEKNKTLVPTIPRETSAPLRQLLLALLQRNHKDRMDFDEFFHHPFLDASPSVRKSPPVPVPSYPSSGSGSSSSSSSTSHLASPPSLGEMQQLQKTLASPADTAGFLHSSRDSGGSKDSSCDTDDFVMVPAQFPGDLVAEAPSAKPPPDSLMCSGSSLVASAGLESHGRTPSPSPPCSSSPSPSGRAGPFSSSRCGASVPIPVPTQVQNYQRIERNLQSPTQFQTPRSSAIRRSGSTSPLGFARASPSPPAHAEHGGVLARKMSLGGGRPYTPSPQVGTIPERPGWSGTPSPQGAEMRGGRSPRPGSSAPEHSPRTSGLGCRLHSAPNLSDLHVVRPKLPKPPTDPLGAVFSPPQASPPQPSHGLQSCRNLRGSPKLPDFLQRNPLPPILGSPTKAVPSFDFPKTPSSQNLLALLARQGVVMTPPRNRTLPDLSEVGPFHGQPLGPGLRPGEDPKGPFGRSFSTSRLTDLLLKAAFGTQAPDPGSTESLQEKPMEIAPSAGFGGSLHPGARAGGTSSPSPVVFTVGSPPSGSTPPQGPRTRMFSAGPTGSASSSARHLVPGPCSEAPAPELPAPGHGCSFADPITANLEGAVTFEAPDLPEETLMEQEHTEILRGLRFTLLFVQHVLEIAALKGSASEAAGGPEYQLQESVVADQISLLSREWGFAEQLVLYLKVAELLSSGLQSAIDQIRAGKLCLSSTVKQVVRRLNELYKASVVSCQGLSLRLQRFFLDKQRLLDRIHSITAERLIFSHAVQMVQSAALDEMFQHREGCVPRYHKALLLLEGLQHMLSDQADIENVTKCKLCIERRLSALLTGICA

[10] = target: Ephrin type-B receptor 4 (Homo sapiens) (UniProt P54760); assay: Binding affinity to wild-type human partial length EPHB4 (H585 to G892 residues) expressed in Escherichia coli BL21 at 1 uM by Kinomescan method relative to control
[11] = target: Membrane-associated tyrosine- and threonine-specific cdc2-inhibitory kinase (Homo sapiens) (UniProt Q99640); assay: Binding affinity to wild-type human partial length PKMYT1 (A88 to G366 residues) expressed in Escherichia coli BL21 at 1 uM by Kinomescan method relative to control
[12] = target: Receptor-interacting serine/threonine-protein kinase 4 (Homo sapiens) (UniProt P57078); assay: Binding affinity to wild-type human partial length RIPK4 (M1 to V303 residues) expressed in HEK293 cells at 1 uM by Kinomescan method relative to control; assay type: cell-based
[13] = target: Mitogen-activated protein kinase 14 (Homo sapiens) (UniProt Q16539); assay: Binding affinity to wild-type human full length p38-alpha (M1 to S360 residues) expressed in Escherichia coli BL21 at 1 uM by Kinomescan method relative to control
How it was run: (§2)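 Kinome-wide competition binding panel run by an outside provider, with each compound tested at a single concentration. Activity is read against the kinase panel.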

[14] = system: Phosphatidylinositol 4,5-bisphosphate 3-kinase catalytic subunit alpha isoform (Homo sapiens), P42336 [I800L]; assay: Binding affinity to human partial length PIK3CA I800L mutant (R108 to N1068 residues) expressed in HEK293 cells at 1 uM by Kinomescan method relative to control; assay type: cell-based
[15] = system: Mast/stem cell growth factor receptor Kit (Homo sapiens), P10721 [V559D,T670I]; assay: Binding affinity to human partial length KIT V559D/T670I double mutant (Y545 to D952 residues) expressed in Escherichia coli BL21 at 1 uM by Kinomescan method relative to control
[16] = target: Fibroblast growth factor receptor 4 (Homo sapiens) (UniProt P22455); assay: Binding affinity to wild-type human partial length FGFR4 (G402 to E713 residues) expressed in Escherichia coli BL21 at 1 uM by Kinomescan method relative to control
[17] = target: Tyrosine-protein kinase HCK (Homo sapiens) (UniProt P08631); assay: Binding affinity to wild-type human full length HCK (M22 to P526 residues) expressed in Escherichia coli BL21 at 1 uM by Kinomescan method relative to control; how it was run: as §1
[18] = target: Insulin receptor-related protein (Homo sapiens) (UniProt P14616); assay: Binding affinity to wild-type human partial length INSRR (R950 to E1278 residues) expressed in Escherichia coli BL21 at 1 uM by Kinomescan method relative to control
[19] = target: CDK4/Cyclin D3 (Homo sapiens) (UniProt P11802+P30281); assay: Binding affinity to wild-type human full length CDK4/cyclinD3 (M1 to E303 residues) expressed in HEK293 cells at 1 uM by Kinomescan method relative to control; assay type: cell-based
[20] = target: Calcium/calmodulin-dependent protein kinase type 1G (Homo sapiens) (UniProt Q96NX5); assay: Binding affinity to wild-type human partial length CAMK1G (M1 to A342 residues) expressed in Escherichia coli BL21 at 1 uM by Kinomescan method relative to control
Chain of Calcium/calmodulin-dependent protein kinase type 1G (Homo sapiens) (Q96NX5 whole entry, the tested form may be a part): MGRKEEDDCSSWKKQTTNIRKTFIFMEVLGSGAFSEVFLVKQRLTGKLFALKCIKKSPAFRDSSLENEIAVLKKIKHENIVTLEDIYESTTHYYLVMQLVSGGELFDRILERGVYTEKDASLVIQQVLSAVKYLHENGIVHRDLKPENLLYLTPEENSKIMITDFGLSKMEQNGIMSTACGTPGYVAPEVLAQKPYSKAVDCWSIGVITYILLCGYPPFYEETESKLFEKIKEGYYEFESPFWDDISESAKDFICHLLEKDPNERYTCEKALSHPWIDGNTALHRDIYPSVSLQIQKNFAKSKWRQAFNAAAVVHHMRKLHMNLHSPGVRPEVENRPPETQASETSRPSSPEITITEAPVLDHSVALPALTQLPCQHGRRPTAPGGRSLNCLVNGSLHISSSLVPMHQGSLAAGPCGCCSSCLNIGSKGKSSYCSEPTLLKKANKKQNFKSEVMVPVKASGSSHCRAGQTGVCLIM

[21] = target: Cyclin-dependent kinase 14 (Homo sapiens) (UniProt O94921); assay: Binding affinity to wild-type human full length PFTK1 (M1 to H451 residues) expressed in Escherichia coli BL21 at 1 uM by Kinomescan method relative to control; how it was run: as §2
Chain of Cyclin-dependent kinase 14 (Homo sapiens) (O94921 whole entry, the tested form may be a part): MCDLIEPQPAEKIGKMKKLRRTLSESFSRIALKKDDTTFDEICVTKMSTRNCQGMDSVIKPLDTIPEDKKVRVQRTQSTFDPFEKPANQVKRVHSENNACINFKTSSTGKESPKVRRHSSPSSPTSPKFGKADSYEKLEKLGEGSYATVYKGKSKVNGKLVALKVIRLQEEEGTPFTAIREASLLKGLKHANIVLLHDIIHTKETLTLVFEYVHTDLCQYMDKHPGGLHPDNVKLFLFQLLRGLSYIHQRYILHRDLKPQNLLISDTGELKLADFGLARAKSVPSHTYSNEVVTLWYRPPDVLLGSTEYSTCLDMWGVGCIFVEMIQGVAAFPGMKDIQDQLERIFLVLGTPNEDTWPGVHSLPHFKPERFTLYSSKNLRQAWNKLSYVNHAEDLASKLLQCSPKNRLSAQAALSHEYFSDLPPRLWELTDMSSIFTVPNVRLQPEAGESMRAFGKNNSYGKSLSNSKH

[22] = target: Tyrosine-protein kinase Srms (Homo sapiens) (UniProt Q9H3Y6); assay: Binding affinity to wild-type human partial length SRMS (L208 to P488 residues) expressed in HEK293 cells at 1 uM by Kinomescan method relative to control; assay type: cell-based
[23] = target: Rhodopsin kinase GRK1 (Homo sapiens) (UniProt Q15835); assay: Binding affinity to wild-type human full length GRK1 (M1 to S563 residues) expressed in HEK293 cells at 1 uM by Kinomescan method relative to control; assay type: cell-based; how it was run: as §1
[24] = target: Casein kinase I isoform alpha-like (Homo sapiens) (UniProt Q8N752); assay: Binding affinity to wild-type human full length CSNK1A1L (M1 to N337 residues) expressed in Escherichia coli BL21 at 1 uM by Kinomescan method relative to control; how it was run: as §1
Chain of Casein kinase I isoform alpha-like (Homo sapiens) (Q8N752 whole entry, the tested form may be a part, canonical isoform): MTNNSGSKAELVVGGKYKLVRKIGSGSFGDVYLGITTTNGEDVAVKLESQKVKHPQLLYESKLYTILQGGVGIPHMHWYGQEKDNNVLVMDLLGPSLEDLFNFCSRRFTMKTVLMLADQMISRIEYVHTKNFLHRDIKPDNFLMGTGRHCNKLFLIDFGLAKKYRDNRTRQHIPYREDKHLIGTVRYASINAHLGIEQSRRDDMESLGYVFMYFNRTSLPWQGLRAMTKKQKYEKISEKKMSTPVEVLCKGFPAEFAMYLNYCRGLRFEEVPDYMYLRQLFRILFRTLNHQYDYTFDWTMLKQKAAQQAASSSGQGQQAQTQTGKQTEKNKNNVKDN

[25] = target: Vascular endothelial growth factor receptor 3 (Homo sapiens) (UniProt P35916); assay: Binding affinity to wild-type human partial length FLT4 (E821 to E1196 residues) expressed in Escherichia coli BL21 at 1 uM by Kinomescan method relative to control

SMILES	Activity [1]	Activity [2]	Activity [3]	Activity [4]	Activity [5]	Activity [6]	Activity [7]	Activity [8]	Activity [9]	Activity [10]	Activity [11]	Activity [12]	Activity [13]	Activity [14]	Activity [15]	Activity [16]	Activity [17]	Activity [18]	Activity [19]	Activity [20]	further results
CCC(=O)Nc1ccc(C(=O)Nc2ccc(Nc3ncc4c(n3)N(C)c3ccc(C)cc3C(=O)N4C)cc2)cc1	76%	100%	87%	75%	94%	96%	99%	91%	91%	100%	86%	86%	100%	78%	97%	97%	74%	100%	85%	100%	Activity [21]: 95%; Activity [22]: 89%; Activity [23]: 76%; Activity [24]: 97%; Activity [25]: 89%
C=CC(=O)Nc1ccc(C(=O)Nc2ccc(Nc3ncc4c(n3)N(C)c3ccc(C)cc3C(=O)N4C)cc2)cc1	72%	87%	76%	100%	93%	99%	82%	89%	79%	95%	96%	91%	100%	76%	100%	74%	100%	100%	100%	100%	Activity [21]: 100%; Activity [22]: 73%; Activity [23]: 73%; Activity [24]: 95%; Activity [25]: 98%

Source: ChEMBL document CHEMBL4184148 (Bioorg Med Chem Lett, 2017)
